Measured values reported in PMC7686272 (Angewandte Chemie (International ed. in English), 2020).
Like-named read-outs stand apart in the source and are kept apart here.

Experiments:
L858R/T790M EGFR = L858R/T790M EGFR (Homo sapiens, UniProt P00533, L858R/T790M); assay: Western blot of total EGFR protein in L858R/T790M Ba/F3 cells; type: cell-based, murine; conditions: L858R/T790M Ba/F3, 24 hours, 0.1 μM DDC-01-163; 10 μM pomalidomide, 1 μM JBJ-07-149 or increasing MLN4924
[1] = tested on: L858R/T790M/L718Q EGFR Ba/F3 cells; assay: Ba/F3 cell proliferation assay, L858R/T790M/L718Q EGFR; type: cell-based, murine
[2] = tested on: L858R/T790M/C797S EGFR Ba/F3 cells; assay: Ba/F3 cell proliferation assay, L858R/T790M/C797S EGFR; type: cell-based, murine
wildtype EGFR = wildtype EGFR (Homo sapiens, UniProt P00533); assay: Western blot of total EGFR protein in wildtype EGFR Ba/F3 cells; type: cell-based, murine; conditions: increasing concentrations, 6, 24 and 48 hours
How it was run: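 Wildtype EGFR Ba/F3 cells exposed to rising test-compound concentrations for 6, 24 and 48 h, then lysed and immunoblotted for total EGFR with tubulin as loading control. Band densitometry was normalised to tubulin and expressed as percent EGFR remaining relative to DMSO control. The same treatment was run in parallel on L858R/T790M Ba/F3 cells.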

EGFR L858R/T790M = EGFR L858R/T790M (Homo sapiens, UniProt P00533, L858R/T790M); assay: HTRF kinase assay of purified EGFR L858R/T790M; type: biochemical; conditions: for IC50: read-out: IC50 against EGFR L858R/T790M, HTRF assay, purified enzyme
CRBN = CRBN (Homo sapiens, UniProt Q96SW2); assay: Cellular CRBN engagement assay; type: cell-based; conditions: restoration of BRD4BD2-GFP signal, Figure 2B
Chain of CRBN (Q96SW2 whole entry, species assumed): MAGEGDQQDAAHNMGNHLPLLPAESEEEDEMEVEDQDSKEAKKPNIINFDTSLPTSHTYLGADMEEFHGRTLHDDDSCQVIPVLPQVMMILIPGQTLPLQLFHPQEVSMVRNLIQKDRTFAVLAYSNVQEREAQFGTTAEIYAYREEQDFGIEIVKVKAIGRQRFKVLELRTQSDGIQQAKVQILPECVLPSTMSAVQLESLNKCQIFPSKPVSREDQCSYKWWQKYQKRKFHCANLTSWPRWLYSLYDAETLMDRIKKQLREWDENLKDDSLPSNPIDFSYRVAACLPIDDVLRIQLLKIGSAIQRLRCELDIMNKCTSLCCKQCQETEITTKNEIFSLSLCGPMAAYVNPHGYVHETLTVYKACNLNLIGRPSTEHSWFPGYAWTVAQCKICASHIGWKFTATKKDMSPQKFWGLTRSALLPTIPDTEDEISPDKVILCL

Compound	effect on EGFR degradation by DDC-01-163 (competition / rescue) (L858R/T790M EGFR)	effect on EGFR protein levels in wildtype Ba/F3 cells (wildtype EGFR)	IC50 (EGFR L858R/T790M) [nM]	other results
NS(=O)(=O)OC[C@@H]1C[C@@H](n2ccc3c(N[C@H]4CCc5ccccc54)ncnc32)C[C@@H]1O [MLN4924]	rescue EGFR degradation	–	–	–
C=CC(=O)Nc1cc(Nc2nccc(-c3cn(C)c4ccccc34)n2)c(OC)cc1N(C)CCN(C)C [osimertinib, reference compound]	–	–	–	sensitivity of LT/L718Q EGFR Ba/F3 cells in cell proliferation assay [1]: resistant; sensitivity of LT/C797S EGFR Ba/F3 cells in cell proliferation assay [2]: resistant
O=C1CCC(N2C(=O)c3cccc(NCCOCCOCCOCCN4CCN(c5ccc(-c6ccc7c(c6)C(=O)N(C(C(=O)Nc6nccs6)c6cc(F)ccc6O)C7)cc5)CC4)c3C2=O)C(=O)N1 (stereo not drawn) [JBJ-07-038]	–	did not affect protein levels	19	–
Nc1cccc2c1C(=O)N(C1CCC(=O)NC1=O)C2=O (stereo not drawn) [pomalidomide]	prevented EGFR degradation	–	–	–
O=C(Nc1nccs1)C(c1ccccc1)N1Cc2ccc(-c3ccc(N4CCNCC4)nc3)cc2C1=O (stereo not drawn) [JBJ-07-149]	prevented EGFR degradation	–	1.1	sensitivity of LT/L718Q EGFR Ba/F3 cells in cell proliferation assay ([1]; L858R/T790M/L718Q EGFR Ba/F3 cells): resistant; sensitivity of LT/C797S EGFR Ba/F3 cells in cell proliferation assay ([2]; L858R/T790M/C797S EGFR Ba/F3 cells): resistant
O=C1CCC(N2C(=O)c3cccc(NCCOCCOCCOCCN4CCN(c5ccc(-c6ccc7c(c6)C(=O)N(C(C(=O)Nc6nccs6)c6cc(F)ccc6F)C7)cc5)CC4)c3C2=O)C(=O)N1 (stereo not drawn) [JBJ-07-200]	–	did not affect protein levels	390	cellular CRBN engagement (CRBN): more potent CRBN engagement than JBJ-07-038; reduction of biochemical activity compared to DDC-01-163 (EGFR L858R/T790M; ratio of IC50 values): 9 fold; reduction of biochemical activity compared to JBJ-07-038 (EGFR L858R/T790M; ratio of IC50 values): 21 fold
